Test results published in ChEMBL document CHEMBL2380225, “Chalcones, inhibitors for topoisomerase I and cathepsin B and L, as potential anti-cancer agents” (Bioorg Med Chem Lett, 2013).

What was measured:
[1] = system: SNU-638; assay: Cytotoxicity against human SNU638 cells by MTT assay; type: functional, cell-based
Summary of the method: (§1)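 MTT viability assay on T47D (breast ductal carcinoma) and SNU638 (gastric cancer) human cell lines. IC50 reported as mean ± SD of three separate experiments, each run in triplicate.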

[2] = system: T47D; assay: Cytotoxicity against human T47D cells by MTT assay; type: functional, cell-based; summary of the method: as §1
[3] = target: Procathepsin L (Homo sapiens, UniProt P07711); assay: Inhibition of cathepsin L (unknown origin) using Z-FR-AMC as substrate after 30 mins by fluorescence assay
Sequence of Procathepsin L (P07711 whole entry): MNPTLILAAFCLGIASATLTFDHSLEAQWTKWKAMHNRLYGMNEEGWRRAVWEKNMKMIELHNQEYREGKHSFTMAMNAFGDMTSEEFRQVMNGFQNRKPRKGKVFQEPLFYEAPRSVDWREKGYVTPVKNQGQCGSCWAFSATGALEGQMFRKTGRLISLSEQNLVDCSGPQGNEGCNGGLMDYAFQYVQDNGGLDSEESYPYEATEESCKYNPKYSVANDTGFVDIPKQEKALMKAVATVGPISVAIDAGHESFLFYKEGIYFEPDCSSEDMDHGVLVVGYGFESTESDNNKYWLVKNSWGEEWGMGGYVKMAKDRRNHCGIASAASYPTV
Summary of the method: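 Calbiochem cathepsin L (4 nM) was reductively pre-activated for 30 min at 37 °C in 0.1 M NaOAc-HCl, 1 mM EDTA, 0.1% β-mercaptoethanol, pH 5.5. Reaction started with compound plus 20 μM Z-FR-AMC and ran 30 min at room temperature. Fluorescence read at 360 nm excitation / 450 nm emission. IC50 is the mean ± SD of triplicate runs.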

[4] = target: Cathepsin B (Homo sapiens, UniProt P07858); assay: Inhibition of cathepsin B (unknown origin) using RR-AMC as substrate after 30 mins by fluorescence assay
[5] = target: DNA topoisomerase 2-alpha (Homo sapiens) (UniProt P11388); assay: Inhibition of human topoisomerase 2 at 100 uM relative to control
Sequence of DNA topoisomerase 2-alpha (Homo sapiens) (P11388 whole entry): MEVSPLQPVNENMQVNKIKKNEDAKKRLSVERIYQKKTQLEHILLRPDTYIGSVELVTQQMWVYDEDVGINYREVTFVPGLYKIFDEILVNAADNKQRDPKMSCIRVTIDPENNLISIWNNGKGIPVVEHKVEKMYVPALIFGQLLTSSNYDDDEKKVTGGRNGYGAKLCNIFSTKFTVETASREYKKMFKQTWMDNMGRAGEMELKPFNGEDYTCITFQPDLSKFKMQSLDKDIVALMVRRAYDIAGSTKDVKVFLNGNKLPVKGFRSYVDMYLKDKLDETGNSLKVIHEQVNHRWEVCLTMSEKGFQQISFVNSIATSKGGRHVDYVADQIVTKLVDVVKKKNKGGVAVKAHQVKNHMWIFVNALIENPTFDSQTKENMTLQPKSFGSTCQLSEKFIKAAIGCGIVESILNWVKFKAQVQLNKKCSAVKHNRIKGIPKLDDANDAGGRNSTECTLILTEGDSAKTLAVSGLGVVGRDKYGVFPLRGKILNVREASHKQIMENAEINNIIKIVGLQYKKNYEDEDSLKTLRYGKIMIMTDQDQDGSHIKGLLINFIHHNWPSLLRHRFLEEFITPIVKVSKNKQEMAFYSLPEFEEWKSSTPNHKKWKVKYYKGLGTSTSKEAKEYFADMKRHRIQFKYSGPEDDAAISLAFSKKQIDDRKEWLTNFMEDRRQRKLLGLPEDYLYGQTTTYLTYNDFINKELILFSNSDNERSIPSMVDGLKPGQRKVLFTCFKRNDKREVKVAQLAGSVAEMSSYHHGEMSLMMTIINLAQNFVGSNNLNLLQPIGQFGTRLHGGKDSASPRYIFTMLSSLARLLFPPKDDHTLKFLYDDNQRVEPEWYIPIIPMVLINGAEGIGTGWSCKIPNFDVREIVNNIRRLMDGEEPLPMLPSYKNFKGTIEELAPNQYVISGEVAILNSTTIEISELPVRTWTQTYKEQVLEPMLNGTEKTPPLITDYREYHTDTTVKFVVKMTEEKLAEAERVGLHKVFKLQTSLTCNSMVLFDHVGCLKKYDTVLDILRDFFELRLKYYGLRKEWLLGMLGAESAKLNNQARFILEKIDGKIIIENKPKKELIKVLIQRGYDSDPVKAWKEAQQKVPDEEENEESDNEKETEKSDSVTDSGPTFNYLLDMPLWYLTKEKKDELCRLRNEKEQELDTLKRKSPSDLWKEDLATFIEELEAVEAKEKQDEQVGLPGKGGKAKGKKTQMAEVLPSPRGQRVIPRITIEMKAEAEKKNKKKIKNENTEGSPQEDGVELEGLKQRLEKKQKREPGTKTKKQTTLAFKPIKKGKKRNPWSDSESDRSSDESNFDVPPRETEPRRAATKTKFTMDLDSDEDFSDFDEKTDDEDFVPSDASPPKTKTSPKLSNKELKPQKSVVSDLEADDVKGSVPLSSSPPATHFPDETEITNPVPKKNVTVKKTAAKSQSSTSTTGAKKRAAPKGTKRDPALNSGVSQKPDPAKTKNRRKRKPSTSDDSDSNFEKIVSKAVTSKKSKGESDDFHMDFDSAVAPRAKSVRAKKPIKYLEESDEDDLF
Summary of the method: (§2)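 Supercoiled DNA relaxation assay with human topoisomerase I or II (Topogen). Compounds were tested at final 100 and 20 μM. Percent inhibition was derived from the inhibition ratio by image analysis and expressed as the mean of triplicate experiments.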

[6] = target: T1, DNA topoisomerase 1 (Homo sapiens) (UniProt P11387); assay: Inhibition of human topoisomerase 1 at 20 uM relative to control; summary of the method: as §2
T1 sequence (whole entry): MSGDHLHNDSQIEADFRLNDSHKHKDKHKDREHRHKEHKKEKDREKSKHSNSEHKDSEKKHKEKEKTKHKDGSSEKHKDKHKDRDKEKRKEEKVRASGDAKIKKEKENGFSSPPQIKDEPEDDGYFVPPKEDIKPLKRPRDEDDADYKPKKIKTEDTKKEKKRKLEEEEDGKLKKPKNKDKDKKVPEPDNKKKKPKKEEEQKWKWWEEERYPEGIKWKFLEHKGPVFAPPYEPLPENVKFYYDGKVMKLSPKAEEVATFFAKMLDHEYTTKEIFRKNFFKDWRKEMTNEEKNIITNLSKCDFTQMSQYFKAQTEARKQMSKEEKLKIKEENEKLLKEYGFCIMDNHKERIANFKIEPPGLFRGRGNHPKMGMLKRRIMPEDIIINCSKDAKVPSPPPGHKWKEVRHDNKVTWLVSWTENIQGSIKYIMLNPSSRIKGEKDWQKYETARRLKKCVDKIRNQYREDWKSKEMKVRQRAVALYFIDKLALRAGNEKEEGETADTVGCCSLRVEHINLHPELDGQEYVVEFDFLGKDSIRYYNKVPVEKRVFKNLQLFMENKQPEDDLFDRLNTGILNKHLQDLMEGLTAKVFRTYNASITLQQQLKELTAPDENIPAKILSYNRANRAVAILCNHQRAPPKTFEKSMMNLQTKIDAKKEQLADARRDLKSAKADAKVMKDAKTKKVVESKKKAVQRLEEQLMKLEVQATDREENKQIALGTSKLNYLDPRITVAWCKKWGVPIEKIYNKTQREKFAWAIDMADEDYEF

[7] = target: T1, DNA topoisomerase 1 (Homo sapiens); assay: Inhibition of human topoisomerase 1 at 100 uM relative to control; summary of the method: as §2
[8] = target: DNA topoisomerase 2-alpha (Homo sapiens) (UniProt P11388); assay: Inhibition of human topoisomerase 2 at 20 uM relative to control; summary of the method: as §2

Row | IC50 [3] | IC50 [4] | inhibition [5] | inhibition [6] | inhibition [7] | inhibition [8] | Compound | IC50 [1] | IC50 [2]
1 | 39.3 µM | 46.8 µM | 0% | 17.3% | 100% |  | COc1cc(O)ccc1/C=C/C(=O)c1ccc(NC(C)=O)cc1 | 17.4 µM | 12.3 µM
2 | 9.42 µM | 29 µM | 96.1% | 77.6% | 91.1% | 15.3% | O=C(/C=C/c1ccc(N2CCCC2)cc1)c1ccc([N+](=O)[O-])cc1 | > 25 µM | 21.3 µM
3 | 30.3 µM | 57.7 µM | 1.6% | 2.1% | 88.9% |  | COc1cc(O)ccc1/C=C/C(=O)c1ccc(O)cc1 [ECHINATIN] | 10.4 µM | 12.1 µM
4 | 45.3 µM | > 100 µM | 1% | 3.8% | 5% |  | COc1ccc(C(=O)/C=C/c2ccc(OC)c(Br)c2)c(O)c1 |  | 
5 | > 100 µM | > 100 µM | 5.8% | 2.1% | 74.4% |  | COc1ccc(/C=C/C(=O)c2cccs2)cc1Br | 16.6 µM | 21.9 µM
6 |  |  |  |  |  |  | COc1cccc2c1C(=O)c1c(O)c3c(c(O)c1C2=O)C[C@@](O)(C(=O)CO)C[C@@H]3O[C@H]1C[C@H](N)[C@H](O)[C@H](C)O1 [DOXORUBICIN] | 0.84 µM | 2.91 µM
7 | > 100 µM | > 100 µM | 0% | 18% | 50.9% |  | O=C(/C=C/c1ccc(F)cc1)c1ccc(O)cc1 | 5.54 µM | 13.8 µM
8 | 91.2 µM | > 100 µM | 0% | 61.6% | 86.1% |  | COc1cc(O)ccc1C(=O)/C=C/c1ccc(F)cc1 | > 25 µM | > 25 µM
9 | 32.9 µM | 76.5 µM | 0% |  | 0.8% |  | COc1cc(O)ccc1/C=C/C(=O)c1ccc(N)cc1 |  | 
10 | 98.7 µM | > 100 µM | 0% | 60% | 81.2% |  | COc1ccc(C(=O)/C=C/c2ccc(F)cc2)c(O)c1 | 18.4 µM | 21.9 µM
11 | 73.2 µM | 95.1 µM | 0.7% | 9.5% | 95.8% |  | COc1cc(O)ccc1/C=C/C(=O)c1ccc(F)cc1 | 6.3 µM | 8.51 µM
12 |  |  |  |  |  |  | COc1cc([C@@H]2c3cc4c(cc3[C@@H](O[C@@H]3O[C@@H]5CO[C@@H](C)O[C@H]5[C@H](O)[C@H]3O)[C@H]3COC(=O)[C@H]23)OCO4)cc(OC)c1O [ETOPOSIDE] | 2.57 µM | 4.98 µM
13 | 56.5 µM | 54.3 µM | 0% | 73.1% | 90.6% |  | O=C(/C=C/c1ccc(N2CCCC2)cc1)c1ccc(F)cc1 | > 25 µM | > 25 µM
14 | 4.72 µM | 28.7 µM | 0% | 64.4% | 87.1% |  | O=C(/C=C/c1ccc(N2CCCC2)cc1)c1ccc(O)cc1O | 5.77 µM | 6.99 µM
15 | > 100 µM | > 100 µM | 42.2% | 56.7% | 80.2% | 12.6% | O=C(/C=C/c1ccc(F)cc1)c1ccc(O)cc1O | 9.43 µM | 8.31 µM
16 | > 100 µM | > 100 µM | 48.7% | 20.1% | 76.5% | 0% | COc1ccc(/C=C/C(=O)c2ccc(F)cc2)cc1Br | > 25 µM | > 25 µM
17 | > 100 µM | > 100 µM | 24.7% | 8.8% | 92% | 0% | COc1ccc(/C=C/C(=O)c2ccco2)cc1Br | 4.29 µM | 10.9 µM
18 | 67.5 µM | > 100 µM | 2.4% | 8.2% | 73.2% |  | COc1ccc(/C=C/C(=O)c2ccc(O)cc2O)cc1Br | 2.89 µM | 1.05 µM
19 | 29.8 µM | > 100 µM | 1.2% | 6.6% | 24.8% |  | COc1ccc(/C=C/C(=O)c2ccc(O)cc2)cc1Br |  | 
20 | 3.15 µM | 1.81 µM | 96.8% | 60% | 74.7% | 19.1% | O=C(/C=C/c1ccc(N2CCCC2)cc1)c1ccc(O)cc1 | 0.62 µM | 1.37 µM
21 |  |  |  |  |  |  | CC[C@@]1(O)C(=O)OCc2c1cc1n(c2=O)Cc2cc3ccccc3nc2-1 [CAMPTOTHECIN] | 0.28 µM | 0.07 µM
